Measurements: ChEMBL document CHEMBL1240465, “Prenylflavonoids and prenyl/alkyl-phloroacetophenones: synthesis and antitumour biological evaluation” (Eur J Med Chem, 2010)

What was measured:
Type in all cases: functional, cell-based
HeLa = assay: Cytotoxicity against human HeLa cells after 72 hrs by XTT assay
Outline: (§1)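 Cells grown in DMEM (A549, HT-29, HeLa) or RPMI1640 (HL-60), both with 10% heat-inactivated fetal bovine serum, were exposed to compound across a concentration range for 72 h at 37 °C in humidified air/CO₂ (19/1), then read by XTT. Measurements were in triplicate. IC50 is the concentration giving 50% proliferation inhibition versus untreated controls, reported as mean ± S.D. of three independent determinations.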

HT-29 = assay: Cytotoxicity against human HT-29 cells after 72 hrs by XTT assay; settings: HT-29, 72 h
Outline: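 Cells grown in DMEM (A549, HT-29, HeLa) or RPMI1640 (HL-60), both with 10% heat-inactivated fetal bovine serum, were exposed to compound across a concentration range for 72 h at 37 °C in humidified air/CO₂ (19/1), then read by XTT. Measurements were in triplicate.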

HL-60 = assay: Cytotoxicity against human HL60 cells after 72 hrs by XTT assay; settings: HL-60, 72 h; outline: as §1
A549 = assay: Cytotoxicity against human A549 cells after 72 hrs by XTT assay; settings: A549, 72 h; outline: as §1

## CC(=O)c1c(O)cc(O)c(C/C=C(\C)CCC=C(C)C)c1O
HeLa
  IC50: 21 µM
HT-29
  IC50: 19 µM
HL-60
  IC50: 19 µM
A549
  IC50: 20 µM

## CC(=O)c1c(O)cc2c(c1O)CCC(C)(CC/C=C(\C)CCC=C(C)C)O2 (stereo unspecified)
HeLa
  IC50: 30 µM
HT-29
  IC50: > 100 µM
HL-60
  IC50: 31 µM
A549
  IC50: > 100 µM

## CC(=O)c1c(OC/C=C(\C)CC/C=C(\C)CCC=C(C)C)cc(O)c(C/C=C(\C)CC/C=C(\C)CCC=C(C)C)c1O
HeLa
  IC50: > 100 µM
HT-29
  IC50: > 100 µM
HL-60
  IC50: 32 µM
A549
  IC50: > 100 µM

## CC(=O)c1c(O)cc(OC/C=C(\C)CC/C=C(\C)CCC=C(C)C)cc1O
HeLa
  IC50: 29 µM
HT-29
  IC50: 31 µM
HL-60
  IC50: 32 µM
A549
  IC50: 32 µM

## CC(=O)c1c(O)cc(O)c(C/C=C(\C)CC/C=C(\C)CCC=C(C)C)c1O
HeLa
  IC50: 13 µM
HT-29
  IC50: 18 µM
HL-60
  IC50: 14 µM
A549
  IC50: 22 µM

## CCCCCCCC/C=C\CCCCCCCCOc1cc(O)c(C(C)=O)c(O)c1
HeLa
  IC50: 31 µM
HT-29
  IC50: 31 µM
HL-60
  IC50: 32 µM
A549
  IC50: 31 µM

## CCCCCCCC/C=C\CCCCCCCCOc1cc(O)cc(O)c1C(C)=O
HeLa
  IC50: 31 µM
HT-29
  IC50: > 100 µM
HL-60
  IC50: 32 µM
A549
  IC50: > 100 µM

## CCCCCCCC/C=C\CCCCCCCCc1c(O)cc(O)c(C(C)=O)c1O
HeLa
  IC50: > 100 µM
HT-29
  IC50: > 100 µM
HL-60
  IC50: > 100 µM
A549
  IC50: > 100 µM

## CCCCCCCCCCCCCCCCCCOc1cc(O)c(C(C)=O)c(O)c1
HeLa
  IC50: > 100 µM
HT-29
  IC50: > 100 µM
HL-60
  IC50: > 100 µM
A549
  IC50: > 100 µM

## CCCCCCCCCCCCCCCCCCOc1cc(O)cc(O)c1C(C)=O
HeLa
  IC50: > 100 µM
HT-29
  IC50: > 100 µM
HL-60
  IC50: > 100 µM
A549
  IC50: > 100 µM

## CCCCCCCCCCCCCCCCCCc1c(O)cc(O)c(C(C)=O)c1O
HeLa
  IC50: 28 µM
HT-29
  IC50: 26 µM
HL-60
  IC50: 31 µM
A549
  IC50: 32 µM

## CC(C)=CCC/C(C)=C/COc1cc2oc(-c3ccccc3)cc(=O)c2c(O)c1C/C=C(\C)CCC=C(C)C
HeLa
  IC50: 30 µM
HT-29
  IC50: 32 µM
A549
  IC50: 32 µM

## CC(C)=CCC/C(C)=C/Cc1c(O)cc2oc(-c3ccccc3)cc(=O)c2c1O
HeLa
  IC50: 32 µM
HT-29
  IC50: 33 µM
A549
  IC50: 32 µM

## COc1ccc(-c2oc3cc(OC)cc(O)c3c(=O)c2OC)cc1
HeLa
  IC50: 28 µM
HT-29
  IC50: 26 µM
A549
  IC50: 30 µM

## CC(=O)c1c(O)cc(O)cc1O [2,4,6-TRIHYDROXYACETOPHENONE]
HeLa
  IC50: > 100 µM
HT-29
  IC50: > 100 µM
HL-60
  IC50: > 100 µM
A549
  IC50: > 100 µM

## O=c1cc(-c2ccccc2)oc2cc(O)cc(O)c12 [CHRYSIN]
HeLa
  IC50: 29 µM
HT-29
  IC50: > 100 µM
A549
  IC50: > 100 µM

## C=C1CC[C@H]2C(C)(C)CCC[C@]2(C)[C@H]1CC/C(C)=C/Cc1c(O)cc2oc(-c3ccc(O)cc3)c(O)c(=O)c2c1O [DENTICULAFLAVONOL]
HeLa
  IC50: > 100 µM
HT-29
  IC50: > 100 µM
A549
  IC50: > 100 µM

## COc1cccc2c1C(=O)c1c(O)c3c(c(O)c1C2=O)C[C@@](O)(C(=O)CO)C[C@@H]3O[C@H]1C[C@H](N)[C@H](O)[C@H](C)O1 [DOXORUBICIN]
HeLa
  IC50: 0.29 µM
A549
  IC50: 0.26 µM

## COc1ccc(-c2oc3cc(O)cc(O)c3c(=O)c2OC)cc1 [ERMANIN]
HeLa
  IC50: 31 µM
HT-29
  IC50: 32 µM
A549
  IC50: 31 µM

## COc1ccc(-c2oc3cc(O)cc(O)c3c(=O)c2O)cc1 [KAEMPFERIDE]
HeLa
  IC50: 23 µM
HT-29
  IC50: 32 µM
A549
  IC50: 22 µM

## O=c1c(O)c(-c2ccc(O)cc2)oc2cc(O)cc(O)c12 [KAEMPFEROL]
HeLa
  IC50: > 100 µM
HT-29
  IC50: > 100 µM
A549
  IC50: > 100 µM

## CC(C)=CCC/C(C)=C/Cc1c(O)cc2oc(-c3ccc(O)cc3)c(O)c(=O)c2c1O [MACARANGIN]
HeLa
  IC50: > 100 µM
HT-29
  IC50: > 100 µM
A549
  IC50: > 100 µM

## COc1cc(O)c(C(C)=O)c(OC)c1 [XANTHOXYLIN]
HeLa
  IC50: > 100 µM
HT-29
  IC50: > 100 µM
HL-60
  IC50: > 100 µM
A549
  IC50: > 100 µM
